Screens deposited in PubChem by Broad Institute.
PglD DTNB = inhibitors of Campylobacter jejuni PglD acetyltransferase | purified PglD enzyme, DTNB colorimetric CoA detection | inhibition, % at 12.5 µM | 0.098% of 360,000 active | AID 602405; in the data active = inhibition above about 16%, passing the limit was not always enough
Cneo AK release = Cryptococcus neoformans lysis via adenylate kinase release; 0.2% of 360,000 active; C. neoformans lysis, adenylate kinase release luminescence, 4 h; normalised: neutral wells 0, clomiphene wells 100; lysis activity, % at 15 µM;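 active = mean lysis activity across replicates of at least 80%, whatever share of replicates individually reach that level; inactive = mean lysis activity below 80%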
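Material – log-phase Cryptococcus neoformans yeast cells · Input – 5 × 10^6 yeast cells/mL · Medium – fresh YPD growth medium · Doses – single compound concentration per well · Timing – static 4 h at 37 °C with compound, 1 h detection · Detection – adenylate kinase release luminescence · Read-out – signal increase indicating cell lysis · Control set – Clomiphene as positive lysis control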
RAD52 anneal inh = blocks human RAD52 DNA annealing. 0.46% of 360,000 active. recombinant RAD52 DNA annealing, FRET fluorescence. inhibition, % at 18.7 µM. P43351;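 active = every replicate showing at least 50% inhibition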
Target sequence (P43351 whole entry, looked up): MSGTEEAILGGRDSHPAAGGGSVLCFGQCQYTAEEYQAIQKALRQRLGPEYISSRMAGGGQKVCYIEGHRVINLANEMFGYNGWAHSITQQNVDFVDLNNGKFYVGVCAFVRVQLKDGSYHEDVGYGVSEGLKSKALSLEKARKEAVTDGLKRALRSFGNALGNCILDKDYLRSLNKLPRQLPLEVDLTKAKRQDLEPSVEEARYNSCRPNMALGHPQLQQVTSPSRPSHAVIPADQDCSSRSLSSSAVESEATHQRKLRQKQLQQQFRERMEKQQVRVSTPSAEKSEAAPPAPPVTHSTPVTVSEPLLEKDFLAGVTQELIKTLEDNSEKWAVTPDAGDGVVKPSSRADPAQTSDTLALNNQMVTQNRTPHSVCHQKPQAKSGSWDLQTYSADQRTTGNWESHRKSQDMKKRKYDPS
RAD54 inh = inhibitors of human RAD54 branch migration; 0.14% of 360,000 active; inhibition, % at 10.4 µM; RAD54 Holliday junction branch migration, FAM/BHQ fluorescence;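 active = mean normalized replicate activity at least 40 and at least half of replicates scoring 40 or more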;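 also: 0% = median of neutral control wells and 100% = median of positive control wells; inhibitors cause a drop in the FAM fluorescence signal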
rRNA inh HTS = selective bacterial rRNA inhibition in E. coli | E. coli WT GFP vs humanized-ribosome RFP mutants, fluorescence, 24 h; active compounds read low; DMSO median 0, no signal -100 | GFP signal change (wild-type ribosome), % (concentration not given with the values) | 1.6% of 350,000 active;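 active = significant combined selectivity score with lowered wild-type GFP, culture density cut under 30%, mutant RFP and density less affected; inactive = any of these conditions unmet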
Active calls of the source: *; . = not tested or not shown; ! = a repeat was not active. In the library only some 1.9% were active in any assay of this set; here they are far more common.

SMILES | PglD DTNB | Cneo AK release | RAD52 anneal inh | RAD54 inh | rRNA inh HTS
C[C@@H]1CN([C@@H](C)CO)C(=O)Cc2cc(NC(=O)Nc3ccccc3)ccc2O[C@@H]1CN(C)C(=O)Nc1ccc2c(c1)OCO2 | -5 | -1 | 1 | -9 | 2
O=C(Nc1ccccc1F)Nc1ccccc1N1CCCCC1 | -1 | 8 | -2 | -3 | -31*
Cc1ccc(S(=O)(=O)N[C@@H]2CC[C@H](CCNC(=O)C3CCCC3)O[C@@H]2CO)cc1 | 2 | 86* | 0 | 4 | 0
Cc1noc(C)c1NC(=O)Nc1ccc2c(c1)C(=O)N([C@H](C)CO)C[C@@H](C)[C@H](CN(C)Cc1ccc(C(=O)Nc3ccccc3N)cc1)O2 | . | . | -5 | . | 3
CCOC(=O)C1CCCN(C(=S)Nc2ccc(Nc3ccccc3)cc2)C1 (configuration not stated) | -3 | -1 | -11 | 5 | -30*
Cc1cccc(NC(=O)CC2C(=O)NCCN2C(=O)Nc2ccc(Cl)cc2)c1 (configuration not stated) | -3 | 0 | -10 | -2 | -32*
CCCNC(=O)Nc1ccc2c(c1)OC[C@H](C)N(C(=O)C1CCCCC1)C[C@H](C)[C@@H](OC)CN(C)C2=O | . | . | 15 | . | -4
CC(C)Cn1cnc2c(c1=N)C(c1ccccc1)C1=C(CC(C)(C)CC1=O)O2 (configuration not stated) | . | . | -27 | . | -38*
COc1ccc(NC(=O)N2CCCCN3[C@@H](CO)[C@@H](c4ccc(C5=CCCC5)cc4)[C@@H]3C2)cc1 | 9 | 0 | 54* | -13 | .
CCC1Nc2ncnc(N3CCc4ccccc4C3)c2N(Cc2ccc(Cl)cc2)C1=O (configuration not stated) | 3 | 1 | -19 | 4 | -17*
Cc1cccc(CN2C(=O)c3ccccc3Sc3ccc(C(=O)O)cc32)c1 | 4 | -2 | 14 | . | -21*
Cc1c(C)n(Cc2ccccc2)c2ccc(C(=O)NCCN3CCOCC3)cc12 | -3 | 6 | 16 | -11 | -28
Cc1noc(C)c1S(=O)(=O)N(C)C[C@@H]1Oc2ccc(NC(=O)NC3CCCCC3)cc2CC(=O)N([C@@H](C)CO)C[C@H]1C | 1 | -1 | 1 | 6 | -1
C/C=C/c1ccc([C@@H]2[C@H](CO)N(C(C)=O)C23CN(C(=O)NC2CCCC2)C3)cc1 | . | . | -17 | . | 0
CCC(=O)N1CC2(C1)CN(Cc1ccc(OC)cc1)[C@@H](CO)c1[nH]c3cc(OC)ccc3c12 | . | . | . | . | 0
C[C@@H]1CN([C@H](C)CO)C(=O)c2cccc(NS(=O)(=O)c3ccc(Cl)cc3)c2O[C@H]1CN(C)Cc1ccncc1 | 1 | -2 | -2 | -4 | 3
COc1cccc(NC(=O)Nc2ccc3c(c2)C(=O)N(C)[C@@H]2CC[C@H](CC(=O)NCCc4ccccc4)O[C@@H]2CO3)c1 | 3 | 1 | . | 2 | -9
O=C(NCCCN1CCCC1=O)c1ccccc1OCc1ccc(Cl)cc1Cl | 0 | 1 | 2 | -7 | -31*
CCCCCCCCOC(=O)c1c(CSC(=N)N)n(C)c2cc(Br)c(OC(C)=O)cc12 | -1 | 23 | 83* | -1 | 2
Cc1ccc(S(=O)(=O)N[C@H]2CC[C@@H](CC(=O)NCCN3CCCCC3)O[C@@H]2CO)cc1 | -3 | 2 | -7 | 7 | 4
Cc1cc(N2CCNC[C@H]2C)ccc1N1CCN(Cc2ccccc2)[C@@H](C)C1 | . | . | 33 | . | 17
CN1c2ccc(Br)cc2[C@H]2[C@H](CCN2C(=O)Nc2cc(F)ccc2F)[C@H]1CO | 0 | 0 | -21 | -6 | -17
O=C(O)c1ccc(N2C(=O)C3C4c5ccccc5C(Br)(c5ccccc54)C3C2=O)cc1 (configuration not stated) | . | . | -8 | . | -36*
c1ccc(CSc2nccc(-c3ccco3)n2)cc1 | -1 | -2 | -16 | 5 | -36*
COc1ccccc1-c1ccc([C@H]2[C@@H](C#N)N(C(=O)C3CC3)[C@H]2CO)cc1 | 0 | 4 | -29 | -4 | 0
SMILES | PglD DTNB | Cneo AK release | RAD52 anneal inh | RAD54 inh | rRNA inh HTS
C[C@@H]1CN([C@@H](C)CO)C(=O)c2cc(NC(=O)CCC(F)(F)F)ccc2O[C@@H](C)CCCCO[C@H]1CN(C)S(=O)(=O)c1cn(C)cn1 | -1 | -1 | -1 | -5 | 2
S=c1[nH]nc(-c2cc(-c3ccccn3)nc3ccccc23)o1 | . | . | -11 | . | -15
COc1ccc2c3c(n(C)c2c1)[C@H](CO)N(C)CC31CCN(S(=O)(=O)c2cccc(C)c2)CC1 | . | . | . | . | -5
C[C@H]1CN([C@@H](C)CO)C(=O)Cc2cc(NC(=O)Cn3cnnn3)ccc2O[C@H]1CN(C)S(=O)(=O)c1ccc(F)cc1 | 2 | -1 | 7 | -38 | 2
S=c1[nH]nc(-c2ccc(Br)cc2)n1-c1ccc2c(c1)OCCO2 | . | . | -8 | . | -14*
CC(C)NC(=O)N(C)C[C@@H]1Oc2ccc(N(C)C)cc2CC(=O)N(C)C[C@H]1C | . | . | . | . | -1
CCCNC(=O)c1cc2c(c(-c3cccc(-c4cccc(OC)c4)c3)n1)[C@@H](CCO)N([S@](=O)C(C)(C)C)C2 | -4 | -6 | 11 | -4 | -6
C[C@H]1CN(C)C(=O)c2cccc(NS(C)(=O)=O)c2O[C@H]1CN(C)S(C)(=O)=O | . | . | . | . | 0
COc1cc(C(=O)NNC(=S)NC(=O)/C=C/c2ccccc2)cc(OC)c1OC | 4 | 0 | -17 | -1 | -15*
CC1CCC(C(C)C)C(OCC(O)CN2CCOCC2)C1 (configuration not stated) | 6 | -5 | -7 | -1 | -12
CC(=O)N(C)C[C@H]1Oc2cc(C#CC3CCCC3)ccc2S(=O)(=O)N([C@H](C)CO)C[C@H]1C | 1 | 1 | -3 | 1 | 4
C[C@@H]1CN([C@H](C)CO)C(=O)c2cc(NC(=O)Nc3cccc4ccccc34)ccc2O[C@@H](C)CCCCO[C@@H]1CN(C)S(=O)(=O)c1ccccc1 | . | . | . | . | -6
COc1ccc(OCC(=O)N2c3ccccc3CC2C)c([N+](=O)[O-])c1 (configuration not stated) | 0 | -1 | 6 | 1 | -24*
COCC(=O)N1C[C@H](C)[C@@H](OC)CN(C)C(=O)c2ccc(NS(C)(=O)=O)cc2OC[C@@H]1C | -2 | 98* | -4 | 8 | 0
Fc1cccc(CCN2C(=S)NC[C@@H]2Cc2ccccc2)c1 | -2 | 142* | -10 | 0 | -48
O=C(c1ccccc1)N(Cc1ccccc1)c1ccccn1 | 8 | -1 | . | -1 | .
O=C(Cn1ccccc1=S)c1ccc(Cl)c(Cl)c1 | 4 | -1 | -10 | 3 | -34*
C[C@@H]1CN([C@@H](C)CO)C(=O)CCCn2nncc2CO[C@H]1CN(C)C(=O)Nc1ccc(N2CCN(C)CC2)cc1 | -2 | -1 | 58*! | 6 | 1
